PABP polyA inh = PABP-poly(A) binding inhibition; PABP-poly(A) RNA binding, fluorescence polarization; inhibition, % at 35 µM; hit rate 1% among 290,000;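 further: calls also rest on retests at 20 µM and on dose response follow-up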
Target sequence (P11940 whole entry, looked up): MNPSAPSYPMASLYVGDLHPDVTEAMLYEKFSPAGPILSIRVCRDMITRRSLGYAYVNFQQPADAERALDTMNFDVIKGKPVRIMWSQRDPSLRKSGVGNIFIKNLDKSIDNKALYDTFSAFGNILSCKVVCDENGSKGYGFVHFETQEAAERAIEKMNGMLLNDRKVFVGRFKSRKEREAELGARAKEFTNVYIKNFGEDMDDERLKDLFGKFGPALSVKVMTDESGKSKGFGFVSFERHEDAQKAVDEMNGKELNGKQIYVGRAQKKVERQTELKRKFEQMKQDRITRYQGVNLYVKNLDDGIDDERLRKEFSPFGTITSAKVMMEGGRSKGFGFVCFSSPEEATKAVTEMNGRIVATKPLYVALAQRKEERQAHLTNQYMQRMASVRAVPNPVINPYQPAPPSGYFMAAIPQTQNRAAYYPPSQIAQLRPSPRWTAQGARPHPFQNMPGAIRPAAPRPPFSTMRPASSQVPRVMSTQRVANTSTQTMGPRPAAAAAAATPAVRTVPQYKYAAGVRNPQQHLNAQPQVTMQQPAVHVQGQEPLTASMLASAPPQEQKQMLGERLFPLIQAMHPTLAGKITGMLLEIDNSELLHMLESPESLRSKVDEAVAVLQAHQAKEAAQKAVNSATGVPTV
MT1-MMP act inh = MT1-MMP (human) activation inhibition; P50281; HT1080 RFP-PRO-GFP cells, GFP/RFP ratio fluorescence, overnight; percent of plate control window, DMSO zero; GFP/RFP ratio change, % at 20 µM; hit rate 0.061% among 360,000; AID 651647;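 active means GFP/RFP ratio change of at least 30% with cell ATP level not reduced by more than half and red fluorescence within 50% of control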
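Test system: HT1080 RFP-PRO-GFP cells; Benchmarks: DMSO and RFP-L50D-GFP cell wells; Timing: cells overnight before dosing, compound overnight, 37 °C, 5% CO2; Compound: one 20 µM compound dose with 1% DMSO; Read-out: GFP/RFP fluorescence ratio.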
SKN-1 inh = blocks SKN-1 activity in C. elegans; C. elegans VP596 Pgst-4::GFP/RFP ratio, acrylamide-induced, 24 h; inhibition, % at 21.8 µM; hit rate 0.49% among 360,000; AID 624304;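 active means interference check ratio from 0.5 to 1.5 plus GFP to RFP signal ratio inhibition reaching or exceeding a fixed threshold, cut at about 30% in these data, passing the limit was not always enough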
eIF4H inh = inhibitors of RNA binding by human eIF4H; inhibition, % at 35 µM; hit rate 0.94% among 290,000; Q15056; eIF4H fluorescence polarization binding assay;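 further: calls also rest on retests at 20 µM and on dose response follow-up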
PABP1 MLLE inh = blocks PAM2 peptide binding to the PABP1 MLLE domain; P11940; GST-MLLE / FITC-PAM2 fluorescence polarization; inhibition, % at 20 µM; hit rate 0.36% among 360,000; AID 588489; in the data active means inhibition above about 35%, passing the limit was not always enough;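 further: plate controls were DMSO wells with GST-MLLE for no effect and wells lacking GST-MLLE protein for full effect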
Active calls of the source: *. A selection: hits, their analogues and other compounds. The true share with any hit is near 1.7%. Unless noted, how the calls were made is not given here.

What do the screens show for `CC(C)c1ccc(N(C(=O)CNC(=O)c2ccco2)C(C(=O)NC2CCCC2)c2ccncc2)cc1` (stereo not given)?
PABP polyA inh: 1; MT1-MMP act inh: -2; SKN-1 inh: -8; eIF4H inh: -12; PABP1 MLLE inh: -11

How did CN(C)c1ccc(/C=N/NC(=O)CN(c2ccccc2Cl)S(C)(=O)=O)cc1Br do in these assays?
PABP polyA inh: 2; MT1-MMP act inh: -1; SKN-1 inh: 36*; eIF4H inh: 8; PABP1 MLLE inh: -4

Results for Oc1cccc(C=NCc2ccccc2)c1O ?
PABP polyA inh: 46*; MT1-MMP act inh: -5; SKN-1 inh: 4; eIF4H inh: 90*; PABP1 MLLE inh: -1

Results for Cc1ccc(S(=O)(=O)N2CC=C(c3c(C)n(C)c4ccccc34)CC2)cc1 ?
PABP polyA inh: 14; MT1-MMP act inh: 13; SKN-1 inh: 52*; eIF4H inh: inconclusive; PABP1 MLLE inh: 7

What do the screens show for `CC1CCCCC12NC(=O)N(CC(=O)N1CCN(C(=O)c3cccs3)CC1)C2=O` (stereo not given)?
MT1-MMP act inh: 1; SKN-1 inh: 10; PABP1 MLLE inh: -10

What do the screens show for `OCc1ccc(-c2cncc3nccn23)cc1`?
MT1-MMP act inh: 2; SKN-1 inh: 12; PABP1 MLLE inh: -16

What do the screens show for `CCN(CC)c1ccc2cc(C(=O)Nc3ccc(-n4cnnn4)c(OC)c3)c(=O)oc2c1`?
PABP polyA inh: 78*; eIF4H inh: 76*

Results for COc1ccc(SC[C@H](C)CN2CC[C@H](C(C)(C)C)CCC2=O)cc1 ?
MT1-MMP act inh: -6; SKN-1 inh: 14; PABP1 MLLE inh: 40*

Results for O=C(Nc1cc2cc([N+](=O)[O-])ccc2oc1=O)c1cccs1 ?
PABP polyA inh: 56*; eIF4H inh: -18

Results for CCCN(CCC)S(=O)(=O)c1ccc(C)cc1 ?
PABP polyA inh: -14; MT1-MMP act inh: 1; SKN-1 inh: 5; eIF4H inh: -11; PABP1 MLLE inh: -15

What do the screens show for `O=C1/C(=C/c2ccco2)Cc2ccccc21`?
PABP polyA inh: active; MT1-MMP act inh: 3; SKN-1 inh: 3; eIF4H inh: 80*; PABP1 MLLE inh: -1

What do the screens show for `O=C(Nc1nc2ccccc2s1)c1ccccc1`?
PABP polyA inh: 7; MT1-MMP act inh: -2; SKN-1 inh: 65*; eIF4H inh: 3; PABP1 MLLE inh: 3

How did COC(=O)c1cc([N+](=O)[O-])c(-n2cncn2)c([N+](=O)[O-])c1 do in these assays?
PABP polyA inh: 62*; MT1-MMP act inh: 4; SKN-1 inh: 4; eIF4H inh: 71; PABP1 MLLE inh: 2

Results for CSCCC(NC(=O)c1ccc([N+](=O)[O-])cc1Cl)C(=O)OC1CCCCC1=O (stereo not given) ?
PABP polyA inh: -8; MT1-MMP act inh: 0; SKN-1 inh: 4; eIF4H inh: -2; PABP1 MLLE inh: 10

Results for CCCCN(C(C)=O)c1c(CC)nc2ccc(C(=O)NCc3cccs3)cn12 ?
MT1-MMP act inh: -3; SKN-1 inh: 1; PABP1 MLLE inh: 7

Results for COCCn1c(SCC(=O)N2CCCCC2)nc2c(c1=O)SC(C)C2 (stereo not given) ?
PABP polyA inh: -2; MT1-MMP act inh: -2; SKN-1 inh: 0; eIF4H inh: -6; PABP1 MLLE inh: -4

Results for Cc1c(C)n(C)c2ccc(C(=O)NCCCN(C)C3CCCCC3)cc12 ?
PABP polyA inh: 2; MT1-MMP act inh: 7; SKN-1 inh: 38*; eIF4H inh: 3; PABP1 MLLE inh: -8

How did c1ccc(SCCc2ccncc2)cc1 do in these assays?
PABP polyA inh: 15; MT1-MMP act inh: -2; SKN-1 inh: -10; eIF4H inh: 24; PABP1 MLLE inh: 16

What do the screens show for `C/C(=N\NC(=O)c1ccc(NS(=O)(=O)c2cccs2)cc1)c1cccs1`?
PABP polyA inh: 81*; MT1-MMP act inh: 2; SKN-1 inh: 1; eIF4H inh: active; PABP1 MLLE inh: -3
